Source: ChEMBL document CHEMBL1152597, “Push-pull benzothiazole derivatives as probes for detecting beta-amyloid plaques in Alzheimer's brains” (Bioorg Med Chem, 2009)
The source made the active and inactive calls. The calls are words filed in the database; no cut-off is given here.

Key:
[1] = Inhibition of amyloid beta (1-42) aggregation by thioflavin T competition binding experiment
[2] = species on record: Mus musculus; assay: Binding affinity to beta-amyloid plaques in Alzheimer's disease Tg2576 mouse brain by thioflavin S staining; format: tissue-based
Outline: (§1)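 Tg2576 (female, 27-month-old) and wild-type (female, 27-month-old) mouse brains were cut into 10 µm serial sections. Sections were incubated 10 min with probe in 50% EtOH, washed twice for 1 min in 50% EtOH and examined by fluorescence microscopy. Serial sections were counterstained with thioflavin S to confirm plaques.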

[3] = species on record: Mus musculus; assay: Binding affinity to beta-amyloid plaques in wild type mouse assessed as accumulation in brain by thioflavin S staining; format: tissue-based; outline: as §1
[4] = molecular target: Amyloid-beta precursor protein (Homo sapiens) (UniProt P05067); assay: Binding affinity to beta-amyloid plaques in Alzheimer's disease patient temporal cortex by immunohistochemical staining; format: tissue-based
Chain of Amyloid-beta precursor protein (Homo sapiens) (P05067 whole entry): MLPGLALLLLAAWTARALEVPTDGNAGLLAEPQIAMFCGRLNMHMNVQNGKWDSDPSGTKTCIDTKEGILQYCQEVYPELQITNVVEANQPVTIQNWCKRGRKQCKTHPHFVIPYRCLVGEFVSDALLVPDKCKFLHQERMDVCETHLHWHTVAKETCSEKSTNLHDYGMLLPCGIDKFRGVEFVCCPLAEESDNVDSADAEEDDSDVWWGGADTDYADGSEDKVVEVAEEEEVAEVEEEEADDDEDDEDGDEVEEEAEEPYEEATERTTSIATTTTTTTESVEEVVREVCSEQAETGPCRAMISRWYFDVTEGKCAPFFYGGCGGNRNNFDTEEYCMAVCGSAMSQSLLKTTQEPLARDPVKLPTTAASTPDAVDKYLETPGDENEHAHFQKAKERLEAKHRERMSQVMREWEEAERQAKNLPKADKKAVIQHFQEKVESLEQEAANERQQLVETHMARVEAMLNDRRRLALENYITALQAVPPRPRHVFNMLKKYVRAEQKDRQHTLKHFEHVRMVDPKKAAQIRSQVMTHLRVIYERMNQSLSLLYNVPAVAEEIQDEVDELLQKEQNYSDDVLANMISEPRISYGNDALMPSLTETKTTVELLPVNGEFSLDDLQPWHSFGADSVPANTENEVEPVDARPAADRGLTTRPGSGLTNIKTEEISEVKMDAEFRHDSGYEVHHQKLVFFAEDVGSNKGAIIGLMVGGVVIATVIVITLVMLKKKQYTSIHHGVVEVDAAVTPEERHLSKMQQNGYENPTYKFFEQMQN
Outline: (§2)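 Probe staining was done on 5 µm sections of temporal cortex from AD brain and from adult normal brain, read by fluorescence microscopy. Serial sections were immunostained with anti-Aβ antibodies to compare the plaque staining pattern.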

[5] = molecular target: Amyloid-beta precursor protein (Homo sapiens) (UniProt P05067); assay: Binding affinity to beta-amyloid plaques in normal patient brain section by immunohistochemical staining; outline: as §2

In the case of CN(C)c1ccc2nc(C=C(C#N)C#N)sc2c1, the IC50 [1] is reported as 120 nM, the Activity [2] is reported as “Active” and the Activity [3] is reported as “inactive”. For the same molecule, the Activity [4] was “Active” and the Activity [5] was “inactive”.

With CN(C)c1ccc2nc(/C=C/c3ccc(C=C(C#N)C#N)cc3)sc2c1 the IC50 [1] was 110 nM, the Activity [2] was “Active” and the Activity [3] was “inactive”. For the same molecule, the Activity [4] was “Active” and the Activity [5] was “inactive”.

Work on [11CH3]Nc1ccc(-c2nc3ccc(O)cc3s2)cc1 [PITTSBURGH COMPOUND B] yielded an IC50 [1] of 670 nM.
